According to PubChem BioAssay AID588744 (Vanderbilt Specialized Chemistry Center, 2011):
Activity calls are given as the source filed them.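 How the source made its calls: active means compounds whose response rose with dose, given a half-maximal potency and peak effect versus acetylcholine; inactive means the rest.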

Molecular target: Muscarinic acetylcholine receptor M1 (Homo sapiens) (UniProt P11229)
Experiment: M1 positive allosteric modulation, counter-screen, dose response, counter-screen for M4 PAM project, human, CHO cells, calcium fluorescence (AID 588744)
Settings: CHO hM1 calcium mobilization, Fluo-4 fluorescence
In short: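 System: hM1-expressing CHO cells with Fluo-4 / Probe or stimulus: acetylcholine at EC20, then acetylcholine at EC80 / Incubation: 144 s compound pretreatment, 86 s EC20–EC80 gap, 37 °C / Measured by: Fluo-4 calcium fluorescence / Read-out: % of 1 mM ACh maximum and EC50 / Benchmarks: 1 mM acetylcholine maximum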

Sequence of Muscarinic acetylcholine receptor M1 (Homo sapiens) (P11229 whole entry, looked up): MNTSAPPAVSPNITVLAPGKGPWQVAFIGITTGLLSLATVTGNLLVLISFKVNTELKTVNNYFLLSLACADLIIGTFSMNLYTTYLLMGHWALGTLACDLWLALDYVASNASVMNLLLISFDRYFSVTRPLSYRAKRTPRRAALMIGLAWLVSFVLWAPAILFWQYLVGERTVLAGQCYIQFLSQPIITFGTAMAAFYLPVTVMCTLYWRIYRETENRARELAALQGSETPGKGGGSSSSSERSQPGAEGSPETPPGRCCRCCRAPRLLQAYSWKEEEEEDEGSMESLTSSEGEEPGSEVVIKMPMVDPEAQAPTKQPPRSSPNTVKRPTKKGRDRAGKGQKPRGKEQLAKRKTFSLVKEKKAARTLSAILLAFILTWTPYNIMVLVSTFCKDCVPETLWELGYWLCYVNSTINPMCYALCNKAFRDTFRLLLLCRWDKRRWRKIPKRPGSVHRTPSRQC

SMILES: Cc1nc2sc(C(=O)NCc3nccs3)c(N)c2c(C)c1Cl
- % ACh max response (at 30 µM (top of the series)): inactive

SMILES: Cc1nc2sc(C(=O)NCc3cccnc3)c(N)c2c(C)c1Cl
- % ACh max response (at 45.3 µM (top of the series)): inactive

SMILES: Cc1nc2sc(C(=O)NCc3ccccc3)c(N)c2c(C)c1Cl
- % ACh max response (at 37.4 µM (top of the series)): inactive

SMILES: Cc1nc2sc(C(=O)NCc3ccc4c(c3)OCO4)c(N)c2c(C)c1Cl
- % ACh max response (at 36.8 µM (top of the series)): inactive

SMILES: Cc1nc2sc(C(=O)NCc3ccncc3)c(N)c2c(C)c1Cl
- % ACh max response (at 45.3 µM (top of the series)): inactive

SMILES: Cc1nc2sc(C(=O)NCc3cccc(F)c3F)c(N)c2c(C)c1Cl
- % ACh max response (at 30 µM (top of the series)): inactive

SMILES: Cc1nc2sc(C(=O)NCCc3ccncc3)c(N)c2c(C)c1Cl
- % ACh max response (at 30 µM (top of the series)): inactive

SMILES: Cc1nc2sc(C(=O)NC3CC3)c(N)c2c(C)c1Cl
- EC50: 969 nM

SMILES: Cc1nc2sc(C(=O)NCc3ccncn3)c(N)c2c(C)c1Cl
- % ACh max response (at 30 µM (top of the series)): inactive
